Test results as given in article PMC5598371 (Toxicology Reports, 2015).

Key:
[1] = system: HSC-2; conditions: read-out: 50% cytotoxic concentration (CC50); HSC-2, derived from tongue; cited from earlier work
[2] = Cytotoxic activity, MTT method; format: cell-based; conditions: human
[3] = system: HGF/HPLF/HPC vs human OSCC cell lines; assay: Tumor-specificity; format: cell-based; conditions: TS x (1/B) x 100; HGF/HPLF/HPC as normal cells
[4] = system: Ca9-22; conditions: read-out: 50% cytotoxic concentration (CC50); Ca9-22, derived from gingiva (A); cited from earlier work
[5] = system: Pulp cell (HPC); conditions: read-out: 50% cytotoxic concentration (CC50), normal; cited from earlier work
[6] = system: Gingival fibroblast (HGF); conditions: read-out: 50% cytotoxic concentration (CC50), normal (C); cited from earlier work
[7] = system: Periodontal ligament fibroblast (HPLF); conditions: read-out: 50% cytotoxic concentration (CC50), normal; cited from earlier work
[8] = system: HGEP vs human OSCC cell lines; assay: Tumor-specificity; format: cell-based; conditions: for Tumor-specificity index (TS) F/B: CC50 HGEP / mean CC50 OSCC lines; for Potency-selectivity expression (PSE) F/B^2: TS x (1/B) x 100, HGEP as normal cells
[9] = Cytotoxic activity, MTT method; format: cell-based; conditions: human, oral keratinocytes (HOK), normal epithelial cells
Summary of the method: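 HOK grown in keratinocyte growth supplement medium, harvested with 0.25% trypsin-0.025% EDTA. Seeded at 2.5 × 10^3 cells/0.1 ml, grown 48 h, then medium replaced with fresh medium containing test compound dilutions (80 mM DMSO stocks; final DMSO usually below […]) or matched DMSO vehicle. After incubation, 0.2 mg/ml MTT for 3 h, DMSO lysis, A540. CC50 from dose–response curve.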

[10] = system: HGF vs Ca9-22; conditions: CC50 HGF / CC50 Ca9-22; cited from earlier work
[11] = system: HOK vs human OSCC cell lines; assay: Tumor-specificity; format: cell-based; conditions: for Tumor-specificity index (TS) E/B: CC50 HOK / mean CC50 OSCC lines; for Potency-selectivity expression (PSE) E/B^2: TS x (1/B) x 100, HOK as normal cells
[12] = system: HGF/HPLF/HPC vs human OSCC cell lines; conditions: mean CC50 HGF/HPLF/HPC / mean CC50 OSCC lines; cited from earlier work
[13] = system: HSC-3; conditions: read-out: 50% cytotoxic concentration (CC50); HSC-3, derived from tongue; cited from earlier work
[14] = system: HSC-4; conditions: read-out: 50% cytotoxic concentration (CC50); HSC-4, derived from tongue; cited from earlier work
[15] = Effect of tetraethylammonium or cycloheximide on cytotoxicity; format: cell-based; conditions: Supplementary Fig. 3
[16] = system: HSC-2 cells; assay: Time course of cytotoxicity induction; format: cell-based, human
Summary of the method: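 Pulse-chase in HSC-2 (DMEM, 10% heat-inactivated FBS, 37 °C, 5% CO2). Cells seeded at 2.5 × 10^3/0.1 ml and grown 48 h. Exposed to graded test compound concentrations for varied times, then switched to drug-free medium until 47 h after first addition. Viability by MTT (0.2 mg/ml, 3 h, A540). CC50 from dose–response curve. Triplicates (Exp. I), quadruplicates (Exp. II).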

[17] = system: HSC-2 cells; assay: Western blot analysis of apoptosis and autophagy markers; format: cell-based, human
Summary of the method: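 HSC-2 cells treated with or without 10 μM for 4, 7.5 or 23 h. Laemmli whole-cell lysates (5 × 10^4 cells/lane) run on 12% SDS-PAGE and blotted to PVDF. Blocked 1 h in 5% BSA/TBS-Tween (pH 7.6). Primary anti-PARP, anti-caspase-3, anti-LC3 (1:1000) and anti-GAPDH (1:20,000) overnight at 4 °C, then HRP anti-rabbit 1 h at room temperature. Chemiluminescent detection; band densities expressed relative to GAPDH.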

[18] = system: HSC-2 cells; assay: Fine cell structure under transmission electron microscope; format: cell-based, human; conditions: 3 h with 3 or 10 μM, compared with control cells
Summary of the method: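 HSC-2 cells were seeded at 5 × 10^5 cells/10 ml and […]. After a medium change, near-confluent cells were exposed 3 h to test compound (0, 3 or 10 μM) and washed in cold PBS. Fixation: 2% glutaraldehyde/0.1 M cacodylate pH 7.4, 1 h, 4 °C, then scraped, pelleted and post-fixed 90 min in 1% OsO4. Dehydrated, Araldite-embedded, thin sections stained with uranyl acetate and lead citrate; TEM at ×5000, 100 kV.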

[19] = system: HSC-2 cells; assay: Metabolomic analysis; format: cell-based, human
Summary of the method: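 HSC-2 seeded 5 × 10^5 cells/10 ml, grown 48 h, re-fed for 30 min at 37 °C, then treated 3 h with 0, 1, 3 or 10 μM. Trypan-blue cell counts taken. Extraction: mannitol wash, then methanol with internal standards, chloroform/water partition and 5 kDa ultrafiltration. CE-TOFMS run in cation (1 M formic acid) and anion (50 mM ammonium acetate, pH 8.5) modes. One-point external calibration, normalised per cell. Quadruplicates, mean ± S.D., FDR-corrected p.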

[20] = 3 h, 1, 3 or 10 μM, not significant

SMILES: O=c1[nH]cc(F)c(=O)[nH]1 [5-FU, 5-fluorouracil, reference compound]
- CC50 [1]: 13 µM
- CC50 [2]: 18.8 µM
- Potency-selectivity expression (PSE) D/B^2 [3]: >309
- CC50 [4]: 29 µM
- CC50 [5]: > 1000 µM
- CC50 [6]: > 1000 µM
- CC50 [7]: > 1000 µM
- Tumor-specificity index (TS) F/B [8]: 1.0
- Potency-selectivity expression (PSE) F/B^2 [8]: 5.6
- CC50 [9]: 24.7 µM
- Tumor-specificity index (TS) C/A [10]: >34.5
- Tumor-specificity index (TS) E/B [11]: 1.4
- Potency-selectivity expression (PSE) E/B^2 [11]: 7.8
- Tumor-specificity index (TS) D/B [12]: >55.6
- CC50 [13]: 16 µM
- CC50 [14]: 13 µM

SMILES: COc1cccc2c1C(=O)c1c(O)c3c(c(O)c1C2=O)C[C@@](O)(C(=O)CO)C[C@@H]3O[C@H]1C[C@H](N)[C@H](O)[C@H](C)O1 [Doxorubicin, doxorubicin, reference compound]
- CC50 [1]: 0.12 µM
- CC50 [2]: 0.027 µM
- Potency-selectivity expression (PSE) D/B^2 [3]: >17333
- CC50 [4]: 0.26 µM
- CC50 [5]: > 10 µM
- CC50 [6]: 0.87 µM
- CC50 [7]: 0.87 µM
- Tumor-specificity index (TS) F/B [8]: 0.2
- Potency-selectivity expression (PSE) F/B^2 [8]: 133
- CC50 [9]: 1.31 µM
- Tumor-specificity index (TS) C/A [10]: 3.3
- Tumor-specificity index (TS) E/B [11]: 8.7
- Potency-selectivity expression (PSE) E/B^2 [11]: 5800
- Tumor-specificity index (TS) D/B [12]: >26.0
- CC50 [13]: 0.11 µM
- CC50 [14]: 0.094 µM

SMILES: COc1ccc(/C=C/c2coc3ccc(OC)cc3c2=O)cc1 [compound 4, (E)-6-methoxy-3-(4-methoxystyryl)-4H-chromen-4-one]
- CC50 [1]: 4.4 µM
- CC50 [2]: 178 µM
- Potency-selectivity expression (PSE) D/B^2 [3]: 630
- CC50 [4]: 4.4 µM
- CC50 [5]: 396 µM
- CC50 [6]: 229 µM
- CC50 [7]: 150 µM
- Tumor-specificity index (TS) F/B [8]: 27.8
- Potency-selectivity expression (PSE) F/B^2 [8]: 434
- CC50 [9]: 70 µM
- Tumor-specificity index (TS) C/A [10]: 52.0
- effect of pretreatment with cycloheximide on cytotoxicity [15]: inhibited
- Tumor-specificity index (TS) E/B [11]: 10.9
- Potency-selectivity expression (PSE) E/B^2 [11]: 170
- Tumor-specificity index (TS) D/B [12]: 40.3
- CC50 [13]: 7.7 µM
- dead cells produced ([16]; higher concentrations, Fig. 2): more than 90%
- CC50 [14]: 9.2 µM

SMILES: COc1ccc2occ(/C=C/c3cc(OC)c(OC)c(OC)c3)c(=O)c2c1 [compound 6, (E)-6-methoxy-3-(3,4,5-trimethoxystyryl)-4H-chromen-4-one]
- CC50 [1]: 6.8 µM
- CC50 [2]: 610 µM
- Potency-selectivity expression (PSE) D/B^2 [3]: 200
- CC50 [4]: 10 µM
- CC50 [5]: 284 µM
- CC50 [6]: 544 µM
- CC50 [7]: 190 µM
- Tumor-specificity index (TS) F/B [8]: 46.9
- Potency-selectivity expression (PSE) F/B^2 [8]: 361
- CC50 [9]: 77 µM
- Tumor-specificity index (TS) C/A [10]: 54.4
- effect of pretreatment with cycloheximide on cytotoxicity [15]: inhibited
- Tumor-specificity index (TS) E/B [11]: 5.9
- Potency-selectivity expression (PSE) E/B^2 [11]: 45
- Tumor-specificity index (TS) D/B [12]: 26.1
- CC50 [13]: 21 µM
- viable cells left ([16]; higher concentrations, Fig. 2): 30%
- CC50 [14]: 13 µM

SMILES: COc1ccc2occ(/C=C/c3ccc(O)cc3)c(=O)c2c1 [compound 11, (E)-3-(4-hydroxystyryl)-6-methoxy-4H-chromen-4-one]
- LC3-II expression (autophagy marker) ([17]; 10 μM for 4, 7.5 and 23 h): decreased time-dependently to undetectable level
- cleaved PARP1 and caspase-3 (apoptosis marker) ([17]; 10 μM, 23 h after treatment): appearance of cleaved PARP1 and caspase-3
- full length PARP ([17]; 10 μM, 23 h after treatment): loss of full length PARP
- type of cell death ([17]; 10 μM, HSC-2): induced apoptotic cell death after suppression of autophagy
- CC50 [1]: 1 µM
- CC50 [2]: > 800 µM
- Potency-selectivity expression (PSE) D/B^2 [3]: 3450
- CC50 [4]: 2.1 µM
- CC50 [5]: 272 µM
- mitochondrial vacuolization [18]: mitochondrial vacuolization became prominent
- CC50 [6]: 67 µM
- CC50 [7]: 74 µM
- Tumor-specificity index (TS) F/B [8]: >400
- Potency-selectivity expression (PSE) F/B^2 [8]: >20000
- CC50 [9]: 19 µM
- Tumor-specificity index (TS) C/A [10]: 31.9
- effect of BH blocker (tetraethylammonium) on cytotoxicity [15]: not inhibited
- effect of pretreatment with cycloheximide on cytotoxicity [15]: inhibited
- Tumor-specificity index (TS) E/B [11]: 9.5
- Potency-selectivity expression (PSE) E/B^2 [11]: 475
- Tumor-specificity index (TS) D/B [12]: 69.0
- CC50 [13]: 3.6 µM
- CC50 ([16]; Homo sapiens, HSC-2, Exp. I, exposure time 21 h, drug-free medium until 47 h): < 1.56 µM
- dead cells produced ([16]; higher concentrations, Fig. 2): more than 90%
- treatment time at which cytotoxicity was triggered ([16]; pulse-chase, HSC-2): 3 h
- CC50 [14]: 1.2 µM
- intracellular concentration of 2-oxoglutarate ([19]; 3 h, 1, 3 and 10 μM, Fig. 6A): reduced, but not significantly
- intracellular concentrations of 4-methyl-2-oxopentanoate, 2-hyroxyglutarate, creatine, 2-oxoisopentanoate (Q < 0.2), glycine and choline (p < 0.05) ([19]; 3 h, 1, 3 and 10 μM, Fig. 6A): significantly reduced
- intracellular concentrations of diethanolamine and CDP-choline ([19]; 3 h, 1, 3 and 10 μM, Fig. 6B): increased, but not significantly
- intracellular concentrations of proline, asparagine, DHAP, Ru5P, transcinnamate, γ-butyrobetaine (Q < 0.2) and glutamic acid (p < 0.05) ([19]; 3 h, 1, 3 and 10 μM, Fig. 6B): significantly increased
- NADH/NAD+ ratio [19, 20]: minor increase
- glycolytic metabolites (glucose-6-phosphate, fructose 6-phosphate, fructose 1,6-bisphospate, 3-phosphoglyceric acid) [19, 20]: minor increase
- intracellular concentration of metabolites in TCA cycle (citrate, cis-aconiate, succinate, fumarate, malate) [19, 20]: minor reduction
- lactate [19, 20]: minor reduction
- polyamine pathway (putrescine, spermidine) [19, 20]: minor reduction
- ratio of AMP/ATP [19, 20]: minor reduction
- ratio of GMP/GTP [19, 20]: minor reduction
- urea cycle (citrullin, arginine, ornithine) [19, 20]: no change or minor reduction
- extracellular concentration of diethanolamine after treatment ([19]; culture medium, before treatment 12.1 ± 13.4 μM): 11.8 ± 5.3 µM
